B1: DGΔ96–115: 96–115 aa of DGCR8 was removed (protein)
chain: METDESPSPLPCGPAGEAVMESRARPFQALPREQSPPPPLQTSSGAEVMDVGSGGDGQSELPAEDPFNFYGASLLSKGSFSKGRLLIDPNCSGHSKDVKISVSFTESCRSKDRKVLYTGAERDVRAECGLLLSPVSGDVHACPFGGSVGDGVGIGGESADKKDEENELDQEKRVEYAVLDELEDFTDNLELDEEGAGGFTAKAIVQRDRVDEEALNFPYEDDFDNDVDALLEEGLCAPKKRRTEEKYGGDSDHPSDGETSVQPMMTKIKTVLKSRGRPPTEPLPDGWIMTFHNSGVPVYLHRESRVVTWSRPYFLGTGSIRKHDPPLSSIPCLHYKKMKDNEEREQSSDLTPSGDVSPVKPLSRSAELEFPLDEPDSMGADPGPPDEKDPLGAEAAPGALGQVKAKVEVCKDESVDLEEFRSYLEKRFDFEQVTVKKFRTWAERRQFNREMKRKQAESERPILPANQKLITLSVQDAPTKKEFVINPNGKSEVCILHEYMQRVLKVRPVYNFFECENPSEPFGASVTIDGVTYGSGTASSKKLAKNKAARATLEILIPDFVKQTSEEKPKDSEELEYFNHISIEDSRVYELTSKAGLLSPYQILHECLKRNHGMGDTSIKFEVVPGKNQKSEYVMACGKHTVRGWCKNKRVGKQLASQKILQLLHPHVKNWGSLLRMYGRESSKMVKQETSDKSVIELQQYAKKNKPNLHILSKLQEEMKRLAEEREETRKKPKMSIVASAQPGGEPLCTVDV
B2: DG_Ala mut: V105A/F108A/L112A/L114A/L115A (protein)
chain: METDESPSPLPCGPAGEAVMESRARPFQALPREQSPPPPLQTSSGAEVMDVGSGGDGQSELPAEDPFNFYGASLLSKGSFSKGRLLIDPNCSGHSPRTARHAPAARKASPDAKAAKDVKISVSFTESCRSKDRKVLYTGAERDVRAECGLLLSPVSGDVHACPFGGSVGDGVGIGGESADKKDEENELDQEKRVEYAVLDELEDFTDNLELDEEGAGGFTAKAIVQRDRVDEEALNFPYEDDFDNDVDALLEEGLCAPKKRRTEEKYGGDSDHPSDGETSVQPMMTKIKTVLKSRGRPPTEPLPDGWIMTFHNSGVPVYLHRESRVVTWSRPYFLGTGSIRKHDPPLSSIPCLHYKKMKDNEEREQSSDLTPSGDVSPVKPLSRSAELEFPLDEPDSMGADPGPPDEKDPLGAEAAPGALGQVKAKVEVCKDESVDLEEFRSYLEKRFDFEQVTVKKFRTWAERRQFNREMKRKQAESERPILPANQKLITLSVQDAPTKKEFVINPNGKSEVCILHEYMQRVLKVRPVYNFFECENPSEPFGASVTIDGVTYGSGTASSKKLAKNKAARATLEILIPDFVKQTSEEKPKDSEELEYFNHISIEDSRVYELTSKAGLLSPYQILHECLKRNHGMGDTSIKFEVVPGKNQKSEYVMACGKHTVRGWCKNKRVGKQLASQKILQLLHPHVKNWGSLLRMYGRESSKMVKQETSDKSVIELQQYAKKNKPNLHILSKLQEEMKRLAEEREETRKKPKMSIVASAQPGGEPLCTVDV
B3: Deletion of the N-terminus of DGCR8 (1–275 aa): DGCR8 with deletion of 1–275 aa (protein, UniProt Q8WYQ5 276-773, looked up, fragment)
chain: DGETSVQPMMTKIKTVLKSRGRPPTEPLPDGWIMTFHNSGVPVYLHRESRVVTWSRPYFLGTGSIRKHDPPLSSIPCLHYKKMKDNEEREQSSDLTPSGDVSPVKPLSRSAELEFPLDEPDSMGADPGPPDEKDPLGAEAAPGALGQVKAKVEVCKDESVDLEEFRSYLEKRFDFEQVTVKKFRTWAERRQFNREMKRKQAESERPILPANQKLITLSVQDAPTKKEFVINPNGKSEVCILHEYMQRVLKVRPVYNFFECENPSEPFGASVTIDGVTYGSGTASSKKLAKNKAARATLEILIPDFVKQTSEEKPKDSEELEYFNHISIEDSRVYELTSKAGLLSPYQILHECLKRNHGMGDTSIKFEVVPGKNQKSEYVMACGKHTVRGWCKNKRVGKQLASQKILQLLHPHVKNWGSLLRMYGRESSKMVKQETSDKSVIELQQYAKKNKPNLHILSKLQEEMKRLAEEREETRKKPKMSIVASAQPGGEPLCTVDV
B4: DG115–773: 1–114 aa of DGCR8 was deleted (protein)
chain: LKDVKISVSFTESCRSKDRKVLYTGAERDVRAECGLLLSPVSGDVHACPFGGSVGDGVGIGGESADKKDEENELDQEKRVEYAVLDELEDFTDNLELDEEGAGGFTAKAIVQRDRVDEEALNFPYEDDFDNDVDALLEEGLCAPKKRRTEEKYGGDSDHPSDGETSVQPMMTKIKTVLKSRGRPPTEPLPDGWIMTFHNSGVPVYLHRESRVVTWSRPYFLGTGSIRKHDPPLSSIPCLHYKKMKDNEEREQSSDLTPSGDVSPVKPLSRSAELEFPLDEPDSMGADPGPPDEKDPLGAEAAPGALGQVKAKVEVCKDESVDLEEFRSYLEKRFDFEQVTVKKFRTWAERRQFNREMKRKQAESERPILPANQKLITLSVQDAPTKKEFVINPNGKSEVCILHEYMQRVLKVRPVYNFFECENPSEPFGASVTIDGVTYGSGTASSKKLAKNKAARATLEILIPDFVKQTSEEKPKDSEELEYFNHISIEDSRVYELTSKAGLLSPYQILHECLKRNHGMGDTSIKFEVVPGKNQKSEYVMACGKHTVRGWCKNKRVGKQLASQKILQLLHPHVKNWGSLLRMYGRESSKMVKQETSDKSVIELQQYAKKNKPNLHILSKLQEEMKRLAEEREETRKKPKMSIVASAQPGGEPLCTVDV

What follows are molecules tested on ERH (assay: Co-immunoprecipitation and Western blot of DGCR8 mutants and fragments with ERH). Details: co-IP / Western blot, overexpressed DGCR8 mutants, HEK293E, RNase A.
Assay type: binding, human
Summary of the method: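 HEK293E cells at 50% confluence were transfected with 5 μg total of Flag-, HA- or myc-tagged plasmids using branched/linear PEI (1:1) and harvested after 2 days. Anti-Flag, anti-HA or protein G-bound anti-myc beads were incubated with lysate 1–2 h at 4°C, washed three times and eluted in SDS buffer for western blot.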

Molecule	interaction with ERH
B1	could not pull down ERH
B2	impaired in ERH binding
B3	abrogated the interaction
B4	could not pull down ERH

Source: paper PMC7641749 (Nucleic Acids Research, 2020)
